Drawing on ChEMBL document CHEMBL4118127, “Structure activity relationship studies on rhodanines and derived enethiol inhibitors of metallo-β-lactamases” (Bioorg Med Chem, 2018), this text covers inhibition and Activity for 21 compounds.

Calls of active or inactive are those of the source.

Test [1] deals with Beta-lactamase OXA-10 (Pseudomonas aeruginosa) (UniProt P14489). The test is described as follows: Inhibition of recombinant Pseudomonas aeruginosa OXA-10 at 200 uM using FC5 as substrate.
Sequence of Beta-lactamase OXA-10 (Pseudomonas aeruginosa) (P14489 whole entry): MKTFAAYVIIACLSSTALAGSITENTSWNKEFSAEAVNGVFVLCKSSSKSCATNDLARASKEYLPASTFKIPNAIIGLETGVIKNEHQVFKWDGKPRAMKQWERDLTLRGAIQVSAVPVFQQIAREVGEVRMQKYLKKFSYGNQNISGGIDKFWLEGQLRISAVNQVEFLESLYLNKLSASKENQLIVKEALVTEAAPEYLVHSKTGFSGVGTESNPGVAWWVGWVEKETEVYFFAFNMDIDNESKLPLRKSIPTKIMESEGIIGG
Test [2] deals with Bacteria. The test is described as follows: Inhibition of recombinant bacterial IMP1 expressed in Escherichia coli BL21 (DE3) cells using FC4-FC5 as substrate assessed as residual activity at 100 uM by fluorescence-based assay. In outline: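 IMP-1 was incubated with inhibitor for 10 min before substrate was added. Residual activity was calculated from the initial rate of FC5 hydrolysis.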

Test [3] addresses Beta-lactamase CTX-M (Escherichia coli) (UniProt Q9EXV5). The test is described as follows: Inhibition of recombinant Escherichia coli EO516 N-terminal His6-tagged CTX-M using FC5 as substrate at 200 uM preincubated at 10 to 300 mins followed by substrate addition.
For test [4], the target named is Beta-lactamase TEM (Bacteria) (UniProt P62593). Briefly: Inhibition of recombinant N-terminal His-tagged Escherichia coli TEM1 (24 to 286 residues) expressed in Escherichia coli BL21(DE3) at 200 uM using FC5 as substrate.
Sequence of Beta-lactamase TEM (Bacteria) (P62593 whole entry, the tested form may be a part): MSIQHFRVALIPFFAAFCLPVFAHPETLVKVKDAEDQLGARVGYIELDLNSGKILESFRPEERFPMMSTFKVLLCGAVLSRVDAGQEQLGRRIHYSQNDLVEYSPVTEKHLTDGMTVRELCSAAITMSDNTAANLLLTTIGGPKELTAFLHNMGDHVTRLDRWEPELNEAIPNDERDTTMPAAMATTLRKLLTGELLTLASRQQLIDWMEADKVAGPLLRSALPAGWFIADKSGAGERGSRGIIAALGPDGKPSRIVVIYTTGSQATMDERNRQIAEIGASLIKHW
For test [5], the target named is Beta-lactamase (Escherichia coli K-12) (UniProt P00811). The test is described as follows: Inhibition of recombinant Escherichia coli AmpC at 200 uM using FC5 as substrate preincubated at 10 to 300 mins followed by substrate addition.
Sequence of Beta-lactamase (Escherichia coli K-12) (P00811 whole entry, the tested form may be a part): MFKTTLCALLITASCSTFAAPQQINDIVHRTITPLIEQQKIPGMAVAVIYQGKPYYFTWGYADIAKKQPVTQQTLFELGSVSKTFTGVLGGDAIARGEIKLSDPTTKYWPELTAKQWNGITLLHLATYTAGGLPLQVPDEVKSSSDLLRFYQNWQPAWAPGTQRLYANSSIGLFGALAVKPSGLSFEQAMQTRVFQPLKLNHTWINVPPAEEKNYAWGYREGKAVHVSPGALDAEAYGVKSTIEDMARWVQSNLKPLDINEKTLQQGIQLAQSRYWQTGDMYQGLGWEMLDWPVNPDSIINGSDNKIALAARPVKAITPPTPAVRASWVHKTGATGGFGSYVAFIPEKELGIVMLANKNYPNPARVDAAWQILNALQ
The subject of test [6] is Bacteria. The test is described as follows: Inhibition of recombinant full-length bacterial His6-tagged VIM2 (27 to 266 residues) expressed in Escherichia coli BL21 (DE3) cells using FC4-FC5 as substrate assessed as residual activity at 100 uM by fluorescence-based assay.
Test [7] addresses Beta-lactamase OXA-10 (Pseudomonas aeruginosa) (UniProt P14489). Briefly: Inhibition of recombinant Pseudomonas aeruginosa OXA-10 using FC5 as substrate assessed as residual activity at 200 uM.
For test [8], the target named is Beta-lactamase (Escherichia coli K-12) (UniProt P00811). Briefly: Inhibition of recombinant Escherichia coli AmpC assessed as residual activity at 200 uM using FC5 as substrate preincubated at 10 to 300 mins followed by substrate addition.
The subject of test [9] is Bacteria. Briefly: Inhibition of recombinant bacterial NDM1 expressed in Escherichia coli BL21 (DE3) cells at 100 uM using FC5 as fluorogenic reporter substrate preincubated at 10 to 300 mins followed by substrate addition.
Test [10] concerns the target T1, Metallo-beta-lactamase type 2 (Bacillus cereus) (UniProt P04190).
T1 sequence (whole entry): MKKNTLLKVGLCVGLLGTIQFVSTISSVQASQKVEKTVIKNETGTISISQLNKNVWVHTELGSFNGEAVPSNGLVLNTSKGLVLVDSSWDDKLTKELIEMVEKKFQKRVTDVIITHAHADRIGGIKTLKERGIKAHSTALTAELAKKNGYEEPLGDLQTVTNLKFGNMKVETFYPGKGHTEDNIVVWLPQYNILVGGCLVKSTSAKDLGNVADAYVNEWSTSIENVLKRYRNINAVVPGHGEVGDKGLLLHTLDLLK
Briefly: Inhibition of recombinant bacterial BC2 expressed in Escherichia coli BL21 (DE3) cells at 100 uM using FC4-FC5 as substrate by fluorescence-based assay.

Test [11] deals with Bacteria. Briefly: Inhibition of recombinant full-length bacterial His6-tagged SPM1 (29 to 276 residues) expressed in Escherichia coli BL21 (DE3) cells at 100 uM using FC4-FC5 as substrate by fluorescence-based assay.
For test [12], the system named is Bacteria. The test is described as follows: Inhibition of recombinant full-length bacterial His6-tagged VIM2 (27 to 266 residues) expressed in Escherichia coli BL21 (DE3) cells at 100 uM using FC4-FC5 as substrate by fluorescence-based assay.
The target in test [13] is Metallo-beta-lactamase type 2 (Aeromonas hydrophila) (UniProt P26918). The test is described as follows: Inhibition of Aeromonas hydrophila CphA at 100 uM using fluorogenic cephalosporin as substrate.
Sequence of Metallo-beta-lactamase type 2 (Aeromonas hydrophila) (P26918 whole entry): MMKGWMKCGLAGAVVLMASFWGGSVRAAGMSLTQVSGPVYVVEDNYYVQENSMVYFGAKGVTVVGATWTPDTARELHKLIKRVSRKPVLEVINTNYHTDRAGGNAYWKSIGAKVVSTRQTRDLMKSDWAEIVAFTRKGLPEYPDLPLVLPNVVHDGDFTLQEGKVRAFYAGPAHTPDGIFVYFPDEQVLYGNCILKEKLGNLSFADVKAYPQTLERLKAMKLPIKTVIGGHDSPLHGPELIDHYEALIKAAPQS
Test [14] has as its system Bacteria. The test is described as follows: Inhibition of recombinant bacterial IMP1 expressed in Escherichia coli BL21 (DE3) cells at 100 uM using FC4-FC5 as substrate by fluorescence-based assay.
The target of test [15] is Beta-lactamase TEM (Bacteria) (UniProt P62593). The test is described as follows: Inhibition of recombinant N-terminal His-tagged Escherichia coli TEM1 (24 to 286 residues) expressed in Escherichia coli BL21(DE3) using FC5 as substrate assessed as residual activity at 200 uM.

As to `O=P(O)(O)C(S)c1ccc(Br)cc1F` (stereo unspecified), the inhibition result in test [1], in test [3], in test [4] and in test [5] was “inactive” in each case. Further, the Activity with Bacteria [2] and in the test with Bacteria [6] was 100% throughout.

Take `CN1CCN(NC(=O)CN2C(=O)/C(=C/c3c4ccccc4cc4ccccc34)SC2=S)CC1`: the Activity in [7] was 41%; in [8] it was 1%.

As for `O=C(O)C(O)c1ccccc1` (stereo unspecified), the inhibition result (in the test with Bacteria [9]; in [10]; with Bacteria [11]; in the test on Bacteria [12]; in [13]; with Bacteria [14]) was “inactive” each time.

As to `O=C(O)/C(S)=C/c1c2ccccc2cc2ccccc12`, the Activity in test [15] is 40%.

As for `O=P(O)(O)C(O)c1ccc(Br)cc1F` (stereo unspecified), the inhibition entry in [1], in test [3], in [4] and in test [5] was “inactive” each time. Besides, the Activity with Bacteria [2] and in the test on Bacteria [6] was 100% throughout.

For the compound `CC1=N/C(=C\c2ccc(F)cc2)C(=O)O1`, the inhibition result in test [1], in [3], in [4] and in [5] was “inactive” each time. Also, the Activity with Bacteria [2] and in the test with Bacteria [6] was 100% throughout.

Take `O=C(O)CN1C(=O)/C(=C/c2ccccc2Br)SC1=S`: the inhibition entry in test [1], in test [3], in [4] and in test [5] was “inactive” in each case.

Take `CN1CCN(NC(=O)CN2C(=O)/C(=C/c3ccccc3Br)SC2=S)CC1`: the inhibition result in [1], in test [3], in [4] and in test [5] was “inactive” in each case.

For the compound `O=C(O)C(O)Cc1ccccc1` (stereo unspecified), the inhibition result (in the test on Bacteria [9]; in test [10]; with Bacteria [11]; in the test with Bacteria [12]; in test [13]; in the test on Bacteria [14]) was “inactive” in each case.

With `O=C(O)/C(O)=C/c1ccc(F)cc1`, the inhibition entry in test [1], in test [3], in test [4] and in test [5] was “inactive” throughout. For the same compound, the Activity in the test with Bacteria [2] and in the test on Bacteria [6] was 100% in each case.

Regarding `O=C(O)/C(S)=C/c1c(F)cccc1F`, the inhibition entry in test [1], in test [3], in test [4] and in [5] was “inactive” throughout.

Regarding `CN1CCN(NC(=O)CN2C(=O)/C(=C/c3c(F)cccc3F)SC2=S)CC1`, the inhibition result in [1], in [3], in [4] and in [5] was “inactive” in each case.

On to `O=C(O)/C(S)=C/c1c(Cl)cccc1Cl`, for which the inhibition result in test [1], in [3], in test [4] and in test [5] was “inactive” throughout.

As to `O=C(O)CN1C(=O)/C(=C/c2c(Cl)cccc2Cl)SC1=S`, the inhibition result in [1], in [3], in test [4] and in test [5] was “inactive” throughout.

On to `CN1CCN(NC(=O)CN2C(=O)/C(=C/c3cc(Cl)ccc3Cl)SC2=S)CC1`, for which the inhibition entry in test [1], in test [3], in [4] and in test [5] was “inactive” each time.

On to `O=C(O)CN1C(=O)/C(=C/c2cc(Cl)ccc2Cl)SC1=S`, for which the inhibition result in [1], in test [3], in [4] and in [5] was “inactive” in each case.

For the compound `O=C(O)/C(S)=C/c1ccccc1Br`, the inhibition result in test [1], in test [3], in test [4] and in test [5] was “inactive” throughout.

In the case of `O=C(O)/C(S)=C/c1ccccc1I`, the inhibition entry in test [1], in test [3], in test [4] and in test [5] was “inactive” each time.

For `O=C(O)/C(S)=C/c1c(Cl)ccc(Cl)c1Cl`, the inhibition entry in test [1], in [3], in [4] and in test [5] was “inactive” throughout.

As for `COc1ccc(/C=C2\SC(=S)N(CC(=O)NN3CCN(C)CC3)C2=O)cc1`, the inhibition entry in [1], in test [3], in test [4] and in test [5] was “inactive” each time.

Take `O=C(O)CN1C(=O)/C(=C/c2ccccc2F)SC1=S`: the inhibition result in test [1], in test [3], in test [4] and in test [5] was “inactive” throughout.
